Screens from PubChem BioAssay.
Rows were chosen to be rich in hits. Some 2% of all compounds tested hit in one or more screens of this group.
PP5 inh: blocks human protein phosphatase 5 activity. actives 0.18% (n = 320,000). AID 1987. purified PP5c, OMFP substrate fluorescence. inhibition, % at 6.7 µM;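 active means inhibition above the campaign's mean inhibition across all tested compounds plus 3 SD, cut at about 9.5% in these data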;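 further: 0% = DMSO only and 100% = 100 µM cantharidin control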
Target sequence (P53041 whole entry, looked up): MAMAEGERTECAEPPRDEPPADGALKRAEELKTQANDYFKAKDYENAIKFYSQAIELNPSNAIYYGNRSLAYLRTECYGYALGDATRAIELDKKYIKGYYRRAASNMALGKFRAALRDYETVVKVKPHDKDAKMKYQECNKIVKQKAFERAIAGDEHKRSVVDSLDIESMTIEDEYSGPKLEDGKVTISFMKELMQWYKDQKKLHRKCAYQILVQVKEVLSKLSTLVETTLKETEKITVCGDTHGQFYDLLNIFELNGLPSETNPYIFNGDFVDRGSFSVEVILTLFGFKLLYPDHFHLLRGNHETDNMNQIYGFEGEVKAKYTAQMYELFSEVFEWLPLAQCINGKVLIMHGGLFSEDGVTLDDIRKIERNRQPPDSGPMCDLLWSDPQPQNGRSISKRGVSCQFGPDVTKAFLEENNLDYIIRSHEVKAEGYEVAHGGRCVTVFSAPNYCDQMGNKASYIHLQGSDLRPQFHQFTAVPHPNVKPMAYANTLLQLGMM
CTSL1 counter: counter-screen for PFM18AAP inhibitors: inhibitors of F. hepatica cathepsin L1 | recombinant F. hepatica cathepsin L1, Z-Leu-Arg-MCA fluorescence | inhibition, % at 5.96 µM | actives 0.49% (n = 300,000) | AID 1906;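 active means inhibition above the mean of all tested compounds plus 3 SD, set per screening campaign, cut at about 17% in these data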;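 further: 0% = plate median of test compound wells and 100% = 1 µM Z-Phe-Ala-diazomethylketone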
UCH37 DUB inh: blocks the human deubiquitinase UCH37. purified proteasome/UCH37, Ub-AMC cleavage fluorescence. inhibition, % (no concentration beside the values). actives 0.33% (n = 330,000);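 active means mean inhibition over replicate wells above about 20%, limit read from the data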;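 further: 0% = compound-free wells with enzyme and 100% = wells lacking proteasome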
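assay system = human UCH37 enzyme supplied as purified proteasome complex | amount = proteasome at 0.15 nM in the dispensed enzyme solution | schedule = 30 min compound-proteasome preincubation then 25 min substrate reaction, room temperature | measured by = fluorescence, ex 355 nm, em 460 nm | benchmarks = no-proteasome wells (full inhibition) and compound-free wells (no inhibition)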
GSTO1 counter: GSTO1 inhibition, counter-screen for RBBP9 inhibitors; P78417; recombinant GSTO1, activity-based probe fluorescence polarization; inhibition, % at 5.96 µM; actives 1.1% (n = 300,000);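 active means inhibition above the campaign mean inhibition plus 3 SD, cut at about 35% in these data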;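 further: 0% = GSTO1-1 with DMSO and 100% = wells lacking GSTO1-1 enzyme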
PAD4 inh: inhibitors of human PAD4 | Q9UM07 | recombinant PAD4, RCA probe fluorescence polarization | inhibition, % at 6.36 µM | actives 0.41% (n = 330,000) | AID 485272;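 active means percent inhibition above a cutoff equal to the mean of all tested compounds plus 3 SD, cut at about 15% in these data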;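 further: 0% = PAD4 with RCA probe and DMSO and 100% = probe without PAD4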
Apaf1 inhib: inhibitors of human Apaf-1 apoptosome. inhibition, % at 20 µM. actives 0.71% (n = 330,000). reconstituted apoptosome caspase-3 activity, DEVD-Rh110 fluorescence; active means inhibition of at least 40% at 20 µM;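 further: plate controls were DMSO wells for no effect and DEVD-CHO caspase inhibitor wells for full effect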
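detection = Rh110 fluorescence intensity | test system = biochemical Apaf-1 apoptosome reconstitution | also added = cytochrome c and DEVD-Rh110 substrate | schedule = 30 min plus 50 min, RT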
PAD4 FP conf: confirmation of human PAD4 inhibitors; inhibition, % at 6.36 µM; shares compounds with PAD4 inh; actives 28% (n = 1,200); recombinant PAD4, RCA probe fluorescence polarization;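 active means mean inhibition across replicates above the hit cutoff set by the earlier primary screen, cut at about 15% in these data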;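 further: inhibitors block active-site labeling by the probe so polarization falls; 0% = PAD4 with probe and DMSO and 100% = probe without PAD4 enzyme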
Starred values were filed as active, the others as inactive; . = no result shown.

SMILES | PP5 inh | CTSL1 counter | UCH37 DUB inh | GSTO1 counter | PAD4 inh | Apaf1 inhib | PAD4 FP conf
CCc1nnc(N/N=C/c2c(F)cccc2Cl)n1N | -0.3 | 0.8 | . | 22.6 | 37.3* | 0.5 | 2.3
COc1ccc(NC(=O)CSCCc2ccccn2)cc1OC | 0.4 | 1.4 | 0.3 | -2.7 | 3.2 | -19.6 | .
CCc1ccc(OCC(=O)NN=C(C)c2ccc(-n3ccnc3)cc2)cc1 | . | . | 4.4 | . | . | . | .
Cc1sc(NC(=O)c2ccccc2)c(C(c2ccc(Cl)cc2)N2CCN(CCO)CC2)c1C (configuration not stated) | 3.4 | -6.9 | -11.7 | 4.4 | 17.0* | 21.0 | -0.6
CC(C)c1ccc(N2C(=O)CSC23C(=O)N2CCCc4cccc3c42)cc1 (configuration not stated) | -0.2 | 2.9 | 0.7 | 4.9 | 15.5* | -0.4 | 19.6*
CCOc1ccc2c(c1)-c1c(ssc1=S)C(C)(C)N2C(=O)c1ccco1 | 0.8 | 1.9 | 7.9 | 0.1 | 17.5* | 19.9 | 16.4*
COCCn1cnnc1SCC(=O)Nc1sc2c(c1C#N)CCC2 | 0.2 | . | -0.7 | . | -1.4 | 0.9 | .
Nc1nc2cc(S(=O)(=O)NC3=NCCCCC3)ccc2s1 | -2.1 | 7.6 | 1.7 | 9.1 | 28.2* | -17.3 | 25.3*
C=CCN(C(=O)c1csnn1)C(C(=O)NCc1ccc(F)cc1)c1ccc(F)cc1 (configuration not stated) | 4.7 | -2.0 | -3.6 | -0.3 | 15.1* | 1.4 | -6.8
Cc1nnc(NN=Cc2ccc(-c3cccc(C(=O)O)c3)o2)n1N | . | . | -23.6 | . | . | . | .
COc1ccc(NC(=O)Nc2ccccc2OC)cc1 | 0.2 | -2.2 | -1.9 | 2.0 | 7.2 | -11.8 | .
Cc1ccccc1NC1=C(Cl)C(=O)OC1OC(=O)c1ccccc1C (configuration not stated) | 4.2 | -0.7 | 3.5 | 1.5 | 43.9* | 17.0 | -1.8
COc1cccc2c1OCCC2=NNC(=O)C(C)Oc1ccc([N+](=O)[O-])cc1 (configuration not stated) | . | . | 5.2 | . | . | . | .
CC(=NNC(=O)CN1CCCCC1)c1cccc([N+](=O)[O-])c1 | . | . | 1.7 | . | . | . | .
CCc1nnc(N/N=C/c2c(C)[nH]c3ccccc23)n1N | -4.1 | 3.2 | . | 52.3* | 30.4* | 1.8 | 6.6
COc1ccc(C=Nn2c(C)nc3sc(C)c(C)c3c2=O)cc1 | . | . | 0.5 | . | . | . | .
COc1cc(OC)nc(N=CN(C)C)n1 | . | . | 0.6 | . | . | . | .
CC(C)N1C(=O)CC(Nc2cccc3cccc(N)c23)C1=O (configuration not stated) | . | . | 3.7 | . | . | . | .
CS(=O)(=O)c1ccc(Cl)c(NC(=O)CN2CCCC2c2ccc3c(c2)OCCCO3)c1 (configuration not stated) | 2.4 | . | 5.4 | . | -2.9 | 4.3 | .
CN(C)S(=O)(=O)c1cccc(NC(=O)CSc2ncnc3ccccc23)c1 | 5.5 | -5.2 | 7.0 | -3.6 | 15.1* | -26.1 | 12.3
CC(=NNC(=O)c1ccccn1)c1ccc(C(=O)O)s1 | . | . | 11.7 | . | . | . | .
CN(C)C(CNC(=O)c1cc2ccccc2o1)c1ccco1 (configuration not stated) | . | . | -4.3 | . | 88.1* | 3.1 | 2.8
O=C(NCCCN1CCOCC1)c1ccc(Cl)cc1Cl | -7.5 | 10.6 | -1.0 | 2.1 | 14.8* | 4.1 | 1.4
O=C(O)c1ccccc1C=NNC(=O)C1CCCCC1 | . | . | 3.5 | . | . | . | .
Cc1cc(O)ccc1N/C=C/c1onc(C)c1[N+](=O)[O-] | 2.9 | 4.1 | 3.7 | -1.7 | 37.1* | -4.0 | 3.4
S=C(NCCc1ccccc1)NC1CCCCCC1 | 2.2 | 2.4 | 0.8 | -2.9 | 2.9 | 11.3 | .
